Measurements taken from ChEMBL document CHEMBL1129478, “Structure-activity relationship studies of novel 4-[2-[bis(4-fluorophenyl)methoxy]ethyl]-1-(3-phenylpropyl)piperidine analogs: synthesis and biological evaluation at the dopamine and serotonin transporter sites” (J Med Chem, 1996).

Columns and labels:
[1] = biological target: Monoamine transporters; serotonin & dopamine (Rattus norvegicus) (UniProt P31652+P23977); assay: Selectivity for serotonin and dopamine transporters; format: protein assay
Chain of Monoamine transporters; serotonin & dopamine (Rattus norvegicus) (P23977 whole entry, looked up): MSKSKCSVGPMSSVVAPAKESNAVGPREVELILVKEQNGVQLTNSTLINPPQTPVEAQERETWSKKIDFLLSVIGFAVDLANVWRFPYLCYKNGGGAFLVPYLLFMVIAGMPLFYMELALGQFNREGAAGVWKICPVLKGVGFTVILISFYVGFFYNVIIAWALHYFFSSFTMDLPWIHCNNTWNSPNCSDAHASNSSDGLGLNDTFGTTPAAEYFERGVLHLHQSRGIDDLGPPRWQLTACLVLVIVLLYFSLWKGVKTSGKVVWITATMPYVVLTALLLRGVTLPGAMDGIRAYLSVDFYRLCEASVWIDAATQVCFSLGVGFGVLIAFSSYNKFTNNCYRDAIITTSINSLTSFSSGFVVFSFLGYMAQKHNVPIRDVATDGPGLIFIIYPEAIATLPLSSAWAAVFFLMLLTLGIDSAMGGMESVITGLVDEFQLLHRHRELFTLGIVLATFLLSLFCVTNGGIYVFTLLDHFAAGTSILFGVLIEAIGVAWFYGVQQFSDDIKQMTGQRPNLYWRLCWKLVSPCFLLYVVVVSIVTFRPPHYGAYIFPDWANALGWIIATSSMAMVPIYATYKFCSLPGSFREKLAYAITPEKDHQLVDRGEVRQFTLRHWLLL
Chain of Monoamine transporters; serotonin & dopamine (Rattus norvegicus) (P31652 whole entry, looked up): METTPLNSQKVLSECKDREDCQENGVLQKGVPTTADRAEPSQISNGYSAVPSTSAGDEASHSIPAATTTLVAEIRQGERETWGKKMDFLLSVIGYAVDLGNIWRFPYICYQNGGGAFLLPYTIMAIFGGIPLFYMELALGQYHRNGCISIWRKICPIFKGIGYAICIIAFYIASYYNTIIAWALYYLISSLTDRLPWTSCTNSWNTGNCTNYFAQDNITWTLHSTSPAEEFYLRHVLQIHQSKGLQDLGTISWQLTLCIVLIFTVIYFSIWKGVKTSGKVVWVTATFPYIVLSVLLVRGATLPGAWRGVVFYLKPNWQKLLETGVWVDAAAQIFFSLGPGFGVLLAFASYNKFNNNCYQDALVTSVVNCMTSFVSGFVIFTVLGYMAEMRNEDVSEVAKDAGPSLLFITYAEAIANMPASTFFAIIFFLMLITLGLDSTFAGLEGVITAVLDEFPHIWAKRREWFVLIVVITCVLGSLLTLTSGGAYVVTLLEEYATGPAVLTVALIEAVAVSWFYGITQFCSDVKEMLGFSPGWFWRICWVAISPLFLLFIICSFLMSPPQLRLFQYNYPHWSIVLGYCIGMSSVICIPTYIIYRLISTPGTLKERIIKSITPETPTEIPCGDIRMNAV

[2] = biological target: Sodium-dependent dopamine transporter (Rattus norvegicus, UniProt P23977); assay: Binding affinity at dopamine transporter from rat striatal membrane tissue by [3H]CFT displacement.; format: tissue-based, Striatum
Chain of Sodium-dependent dopamine transporter (P23977 whole entry): as the sequence (P23977 whole entry, looked up) above
How it was run: (§1)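 Rat striatal P2 membranes: tissue homogenised in 0.32 M sucrose, pellet polytronned in ice-cold 35 mM sodium phosphate, pH 7.4. Incubation 2 h on ice, final sodium phosphate 30 mM, final DMSO 0.5%. Five inhibitor concentrations set after range-finding. Mean ± SEM of 3–5 (DAT, [3H]CFT) or 2–3 (SERT, [3H]citalopram) independent experiments, each in triplicate.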

[3] = biological target: Sodium-dependent serotonin transporter (Rattus norvegicus, UniProt P31652); assay: Binding affinity at serotonin transporter from rat brain striatal membrane by [3H]citalopram displacement.; format: tissue-based; how it was run: as §1
Chain of Sodium-dependent serotonin transporter (P31652 whole entry): as the sequence (P31652 whole entry, looked up) above

Structure (SMILES)	Selectivity [1]	IC50 [2] [nM]	IC50 [3] [nM]
COc1ccc(C(OCCC2CCN(CCCc3ccccc3)CC2)c2ccc(OC)cc2)cc1	1.3	255	340
Brc1ccc(C(OCCC2CCN(CCCc3ccccc3)CC2)c2ccc(Br)cc2)cc1	5.2	159	835
Fc1ccc(C(OCC2CCN(Cc3ccccc3)CC2)c2ccc(F)cc2)cc1	6	126	761
Fc1ccc(C(OCC2CCN(CCc3ccccc3)CC2)c2ccc(F)cc2)cc1	17.5	13.5	237
Clc1ccc(C(OCCC2CCN(CCCc3ccccc3)CC2)c2ccc(Cl)cc2)cc1	3.5	65	224
Fc1ccc(C(OCCC2CCN(Cc3ccccc3)CC2)c2ccc(F)cc2)cc1	20	9.7	198
Brc1ccc(C(OCCC2CCN(CCc3ccccc3)CC2)c2ccc(Br)cc2)cc1	1.6	382	638
c1ccc(CN2CCC(CCOC(c3ccccc3)c3ccccc3)CC2)cc1	49	15.2	743
c1ccc(CCN2CCC(COC(c3ccccc3)c3ccccc3)CC2)cc1	4.2	108	456
Clc1ccc(C(OCCC2CCN(CCc3ccccc3)CC2)c2ccc(Cl)cc2)cc1	3.6	115	414
Fc1ccc(C(OCCC2CCN(CCc3ccccc3)CC2)c2ccc(F)cc2)cc1	–	–	31.9
Fc1ccc(C(OCCC2CCN(CCCc3ccccc3)CC2)c2ccc(F)cc2)cc1	3.3	16.7	55
Fc1ccc(C(OCC2CCN(CCCc3ccccc3)CC2)c2ccc(F)cc2)cc1	8.6	13	112
c1ccc(CCN2CCC(CCOC(c3ccccc3)c3ccccc3)CC2)cc1	–	–	102
c1ccc(CCCN2CCC(CCOC(c3ccccc3)c3ccccc3)CC2)cc1	20	12	232
c1ccc(CN2CCC(COC(c3ccccc3)c3ccccc3)CC2)cc1	0.7	702	544
c1ccc(CCCN2CCC(COC(c3ccccc3)c3ccccc3)CC2)cc1	4	14.5	58
Cc1ccc(C(OCCC2CCN(CCc3ccccc3)CC2)c2ccc(C)cc2)cc1	2.8	311	888
